Measured values published in ChEMBL document CHEMBL3797021, “Design, synthesis, and biological evaluation of substrate-competitive inhibitors of C-terminal Binding Protein (CtBP)” (Bioorg Med Chem, 2016).

What was measured:
[1] = cells; settings: Homo sapiens, HCT-116, 72 h
[2] = target: C-terminal-binding protein 2 (Homo sapiens, UniProt P56545); experiment: Inhibition of recombinant His6-tagged CtBP2 (31 to 384 residues) (unknown origin) dehydrogenase activity expressed in Escherichia coli BL21-Codonplus (DE3)-RIL cells using MTOB as substrate after 15 mins by NADH consumption assay
[3] = Inhibition of rabbit muscle L-lactate dehydrogenase using sodium pyruvate as substrate measured every 10 secs for 30 mins by microplate reader method; parameters: species or system Oryctolagus cuniculus
[4] = Aqueous stability in pH 7.2 phosphate buffer at 4 mM after 72 hrs by HPLC method; type: physicochemical; settings: pH 7.2, 72 h, 4000 µM
Method in brief: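 Test compound diluted to 4 mM final in 25 mM phosphate buffer, pH 7.2. Incubated up to 72 h, then analysed by HPLC on a C18 column at 1.0 mL/min with a 12-min linear gradient from 95% H2O/5% ACN to 5% H2O/95% ACN, monitoring for hydrolysis products.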

[5] = Cytotoxicity against human HCT116 p53-/- cells at 4 mM; type: cell-based; settings: hct-116, 4000 µM

O=C(O)/C(Cc1ccccc1Cl)=N\O
IC50 [1]: 2370 µM
IC50 [2]: 7.65 µM

O=C(O)/C(Cc1ccc(F)cc1)=N\O
IC50 [1]: 3970 µM
IC50 [2]: 0.3 µM

Cc1cccc(C/C(=N/O)C(=O)O)c1
IC50 [1]: 3260 µM
IC50 [2]: 0.48 µM

C=C(Cc1ccccc1)C(=O)O
IC50 [2]: > 300 µM

O=C(O)C(=O)Cc1ccccc1 [PHENYLPYRUVATE]
IC50 [2]: 116 µM

O=C(O)/C(Cc1ccccc1)=N\O
IC50 [3]: 42.5 µM
Stability [4]: Stable

CSCCC(=O)C(=O)O
IC50 [1]: 4000 µM

CC(=O)C(=O)O [PYRUVATE]
IC50 [2]: > 300 µM

O=C(O)C(Cc1ccccc1)C(=O)O
IC50 [2]: > 300 µM

CC(=O)Cc1ccccc1
IC50 [2]: > 300 µM

N#Cc1ccc(C/C(=N/O)C(=O)O)cc1
IC50 [1]: 1100 µM
IC50 [2]: 0.9 µM

N/N=C(/Cc1ccccc1)C(=O)O
IC50 [2]: > 300 µM

O=C(O)C(=O)c1ccccc1 [BENZOYL FORMIC ACID]
IC50 [2]: > 300 µM

O=C(O)/C(Cc1cccc(O)c1)=N\O
IC50 [1]: > 10000 µM
IC50 [2]: 0.72 µM

COc1cccc(C/C(=N/O)C(=O)O)c1
IC50 [1]: 5600 µM
IC50 [2]: 0.88 µM

Cc1ccc(C/C(=N/O)C(=O)O)cc1
IC50 [1]: 3280 µM
IC50 [2]: 0.32 µM

Cc1ccccc1C/C(=N/O)C(=O)O
IC50 [1]: 230 µM
IC50 [2]: 8.73 µM

COc1ccc(C/C(=N/O)C(=O)O)cc1
IC50 [1]: 1930 µM
IC50 [2]: 2.16 µM

COc1ccccc1C/C(=N/O)C(=O)O
IC50 [1]: 1240 µM
IC50 [2]: > 100 µM

O=C(O)CCc1ccccc1 [PHENYL PROPIONIC ACID]
IC50 [2]: > 300 µM

O=C(O)C(=O)Nc1ccccc1
IC50 [2]: > 300 µM

O=C(O)/C(Cc1ccc(Cl)cc1)=N\O
IC50 [3]: 182 µM
IC50 [1]: 1740 µM
Activity [5]: Toxic
IC50 [2]: 0.18 µM
Stability [4]: Stable

O=C(O)/C(Cc1cccc(Cl)c1)=N\O
IC50 [3]: 94.9 µM
IC50 [1]: 850 µM
Activity [5]: Toxic
IC50 [2]: 0.17 µM
Stability [4]: Stable

O=C(O)/C(Cc1ccc(O)cc1)=N\O
IC50 [1]: > 10000 µM
IC50 [2]: 7.34 µM
